Assay results published in ChEMBL document CHEMBL4513216, “Probing the Open Global Health Chemical Diversity Library for Multistage-Active Starting Points for Next-Generation Antimalarials” (ACS Infect Dis, 2020).

Experiment: Toxicity liver stage against HepG2, at 10uM
Format: cell-based
Set-up: test concentration 10 uM, cell line HepG2-A16-CD81EGFP
Conditions: human, HepG2-A16-CD81EGFP cells; read-out: INHIBITION
Procedure, shortened: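 Uninfected HepG2-A16-CD81EGFP cells, 3 × 10^3 per well, 1536-well, plated on prespotted compound at 10 μM final, parasite-free screening media added to match infected plates; puromycin 10 μM positive, DMSO 0.5% negative; run in parallel with 48 h PbLuc assay at 37 °C, 5% CO2; viability by CellTiter-Glo luminescence, normalized to controls.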

SMILES	cytotoxicity at 10 µM
CC1(NC(=O)CC2CCc3ccccc32)CCOCC1 (configuration not stated)	0.995%
CCN1CCC(CC(=O)NCC(O)c2cccc(OC)c2)CC1 (configuration not stated)	-6.87%
COC(=O)c1cccc2nc([C@H]3CCN(Cc4ccccc4)C3)oc12	6.06%
O=C(c1ccc(N2CCCCCC2)nn1)N1CCc2ccccc21	-8.04%
CCOc1ccc(-c2c(C#N)c(N)nc3c2COCC3)cn1	-0.339%
CCn1ncc2c1C(COC)N(C(=O)c1ccc3c(c1)OCO3)CC2 (configuration not stated)	8.1%
CNC(=O)C(C)CN(C)C(=O)Nc1cc(-n2cccc2)ccc1F (configuration not stated)	-5.28%
CCOCC1CN(Cc2ccc(F)cc2)Cc2nn(C)cc21 (configuration not stated)	-83.3%
N#CCCN(Cc1cccnc1)C(=O)Cc1ccc(-n2cnnn2)cc1	2.32%
CC(C)Cc1noc(CN2CCN(c3nccs3)CC2)n1	0.607%
CCOC(=O)CNc1nc(C(C)(C)C)nc2c1cnn2C	-12.8%
Cc1cc(CN(Cc2ccccc2)C2CC2)on1	0.174%
COCCN1CCCC(c2nccnc2-c2cccc(Cl)c2)C1 (configuration not stated)	3.99%
COc1cccc(-c2noc(C3CCN(Cc4cccs4)C3)n2)c1 (configuration not stated)	-0.192%
CCOc1ccc2nc(CN3CCOC(CN)C3)ccc2c1 (configuration not stated)	-3.54%
CCn1cc(Cl)c(C(=O)NCc2cnn(C)c2)n1	-4.41%
COCCN1C(=O)CC(N2CCN(c3ccc(F)cc3)CC2)C1=O (configuration not stated)	-9.26%
COC(=O)c1ccc(N2CCN(C(=O)c3cnccn3)C(C)C2)cc1 (configuration not stated)	-12.9%
Cc1ccc(C(=O)N2CCN(Cc3ccccc3)CC2)n1C	-1.28%
O=C(NCCn1ccc(-c2ccncc2)n1)c1ccncc1	-19.1%
Cn1cc(C[C@H]2[C@H](O)CCN2Cc2ccc3c(c2)OCO3)cn1	-80.5%

SMILES	cytotoxicity at 10 µM
CN(C)C(=O)N1CCCn2nc(CNC(=O)CCc3cccs3)cc2C1	-5.04%
O=C(COc1ccc(F)cc1F)N1CCOCC(O)(CN2CCCC2)C1 (configuration not stated)	0.678%
COc1cccc(CCNS(=O)(=O)c2ccc(NC(C)=O)cc2)c1	1.54%
COCCN1C[C@@H]2CC[C@H]1CN(C(=O)CCc1c(C)nn(C)c1C)C2	-8.6%
CCN(Cc1cccc2c1OCO2)C(=O)C(C)c1cccnc1 (configuration not stated)	-4.84%
CC(=O)c1c(O)n(C)c2ccccc12	1.64%
CN(C)S(=O)(=O)N1CCN(c2cc(-n3cccc3)ncn2)CC1	0.781%
O=C(NC1CC1)C1CN(Cc2ccc3c(c2)OCCO3)CCN1 (configuration not stated)	-3.22%
Cc1nc(NC(=O)C(C)N2CCN(c3ccccc3F)CC2)sc1C (configuration not stated)	-0.879%
CC(NC(=O)c1ccc(F)cc1F)c1cnn(C)c1 (configuration not stated)	3.68%
Cc1ccc(CN(C(=O)NCCNC(=O)c2cccnc2)C(C)C)o1	-6.06%
O=C(O)CNc1cc(-c2nccnc2N2CCCC2)c2cc[nH]c2n1	4.9%
CN(C)CCN(C)c1cc(N2CCN(c3ccccn3)CC2)ncn1	1.23%
CN1C[C@@H]2COC[C@]2(C(=O)NCCc2cccs2)C1	8.1%
c1cncc(O[C@H]2COCCN(C3CCC3)C2)c1	0.514%
CCOc1ncccc1CNC(=O)Nc1ccc(OC)c(OC)c1	-3.82%
CS(=O)(=O)Cc1ccc(Cl)cc1NCc1ccccc1F	6.8%
c1ccc(CN2CC[C@H]3CO[C@H](CNc4ncccn4)[C@H]3C2)cc1	-5.87%
Fc1ccc(-c2cc(NCCC3CCOC3)n3nccc3n2)cc1 (configuration not stated)	2.8%
COCCN(CC1CC1)c1nc(CCN)nc2sc(C)c(C)c12	0.956%
Cc1cnn(CCC(=O)N2CCCC(c3noc(C)n3)C2)c1 (configuration not stated)	-3.98%

SMILES	cytotoxicity at 10 µM
COCCN(C(=O)c1ccsc1)c1ccc(C#N)cc1	4.19%
CCS(=O)(=O)NC[C@]12COC[C@H]1CN(Cc1ccccn1)C2	-72.5%
FC(F)(F)COCCN1CCc2cncnc2C1	-2.67%
CSc1nc2ccsc2c(=O)n1CC(=O)NC1CCCCC1	4.45%
COCCOC(=O)N1CC2=CC(C)(C)COc3ccc(OC)c(c32)C1	1.22%
Cc1sc(Br)cc1S(=O)(=O)NCCCN	0.973%
CCn1cnnc1CNC(=O)N(C)Cc1ccc2c(c1)OCCO2	-1.96%
O=C(N[C@@H]1CC[C@@H](N2CCOCC2)[C@@H]1O)c1cnn2cccnc12	-27.1%
CN1CCC(N(C)C(=O)c2cnn(-c3ccccc3Br)c2N)CC1	-5.63%
C1CC(CN2C[C@@H]3C[C@@H](c4nnc(C5CC5)o4)O[C@@H]3C2)CCO1	6.58%
CCCc1noc(CCC(=O)N2CCCC2Cn2cc(C)cn2)n1 (configuration not stated)	-1.11%
O=C(CCc1ccc(Br)cc1F)NS(=O)(=O)c1ccc2c(c1)OCCO2	2.48%
O=C(NCCN1CCCCCC1=O)c1ccn(-c2ccc(F)cc2)n1	-8.62%
NC(=O)C1CCN(C(=O)CCSCc2ccc(Cl)c(Cl)c2)CC1	-1.35%
O=S(=O)(NC[C@H]1C[C@@H]2CCN1C[C@@H]2CN1CCCCC1)c1ccccc1	-4.32%
O=C(NCc1ccc2c(c1)CCCO2)C1CNCCO1 (configuration not stated)	-7.49%
O=C(C1CC(c2cccc(F)c2)=NO1)N1CCc2ccccc21 (configuration not stated)	2.46%
Cc1ccnn1CCC(=O)N1CCCC[C@@]2(C)[C@@H]1CCC(=O)N2C	3.38%
CC(C)S(=O)(=O)N1C[C@H]2OC(=O)N(CCc3cccc(Cl)c3)[C@H]2C1	0.642%
Cc1n[nH]c(C)c1CCC(=O)NC1CCCN(c2ccccc2F)C1 (configuration not stated)	-13.7%
CC(C(=O)NCCOc1ccc2c(c1)CCC2)n1cncn1 (configuration not stated)	-1.58%

SMILES	cytotoxicity at 10 µM
CCC(Nc1cccc(Oc2ccc(C#N)cc2)c1)C(N)=O (configuration not stated)	38%
Cc1cc(C)n(CC2CCCCN2C(=O)c2cnn(C)c2)n1 (configuration not stated)	6.79%
CSCc1noc(CN2CCC3(CC2)CC(=O)N(CC(C)C)C3)n1	-0.0813%
CC1(C)CC1(C(=O)N1CC(c2cccnc2)C1)c1ccc(F)cc1 (configuration not stated)	-9.41%
C1CCC(NCCN2CCOCC2)C1	-145%
Cc1cccc(C(C)(C)NC(=O)CS(=O)(=O)CC(C)C)c1	0.927%
CCOCC1CCN(C(=O)C(c2ccc(F)cc2)N(C)C)CC1 (configuration not stated)	1.31%
CC(=O)N1CCCC2(C1)CN(c1nncs1)CCO2 (configuration not stated)	-102%
CC(Cn1cccn1)NCC(=O)NC1CCOCC1 (configuration not stated)	2.51%
COc1cccc(-c2n[nH]c3c2CN(C(=O)C2=C(C)OCCO2)CC3)c1	3.28%
O=C(CNc1ccc(OC2CCOC2)cc1)NCc1ccco1 (configuration not stated)	5.03%
Cc1cc(NCCO)nc(N2CCN(C)CC2)c1C#N	-17.4%
CS(=O)(=O)N1CCC(c2nnc3ccc(C(=O)NC4CCC4)cn23)C1 (configuration not stated)	3.6%
O=C(Nc1cccnc1N1CCSCC1)c1ccc2c(c1)CCC2	-2.03%
Cc1ccc(CN2CCn3c(CNS(C)(=O)=O)nnc3C2)s1	-67.7%
Cn1cc(CCCN2CCCC(c3cc(C(F)(F)F)[nH]n3)C2)cn1 (configuration not stated)	-2.59%
CC(NC(=O)NCCCn1cncn1)c1ccccc1F (configuration not stated)	-13.3%
O=C(NCCNc1ccc(C(F)(F)F)cn1)c1ccc(Br)cc1F	7.15%
Cn1cc(C(=O)NCc2cncc3c2CCNC3)cn1	-91.6%
